The values below come from ChEMBL document CHEMBL4364238, “Discovery of BNC375, a Potent, Selective, and Orally Available Type I Positive Allosteric Modulator of α7 nAChRs” (ACS Med Chem Lett, 2019).

Calls of active or inactive are those of the source. The rule behind the calls is not given here. Bounds are passed on as bounds.

In experiment [1] the target is Neuronal acetylcholine receptor subunit alpha-7 (Rattus norvegicus) (UniProt Q05941). Put plainly: Positive allosteric modulator activity at rat alpha7 nAChR expressed in GH4C1 cells assessed as potentiation of acetylcholine response at 3 uM at -70 mV holding potential preincubated for 30 secs followed by co-application with acetylcholine by automated patch clamp assay. The class given is cell-based. The procedure, abridged: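 Automated planar patch clamp on stable GH4C1 (rat) cell lines expressing rat α7 nAChR; test compound at 3 μM with an EC₂₀ acetylcholine challenge; percent change in peak current versus acetylcholine alone taken as P₃.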
(In general: In patch-clamp work, channel activity is measured electrically.)

For experiment [2], the system named is Mus musculus. Put plainly: Reversal of scopolamine-induced memory impairment in mouse assessed as increase in spontaneous alteration at 1 mg/kg, po administered with compond and scopolamine at 60 mins and 30 mins respectively prior to test by T-maze test. The class given is functional. Conditions: read-out: INH. Put shortly: (§1)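 Mouse T-maze continuous alternation task with scopolamine-induced impairment of spontaneous alternation; compound given orally in saline-based vehicle with 25% Cremophor ELP over 0.003–10.0 mg/kg; group means compared by one-way ANOVA then Fisher's PLSD, p < 0.05 significant.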

For experiment [3], the system named is Mus musculus. Put plainly: Reversal of scopolamine-induced memory impairment in mouse assessed as percentage of increase in spontaneous alteration at 10 mg/kg, po administered with compond and scopolamine at 60 mins snd 30 mins respectively prior to test by T-maze test. The class given is functional. Conditions: read-out: INH. The procedure, abridged: as §1

Experiment [4] relates to Mus musculus. The experiment can be described thus: Reversal of scopolamine-induced memory impairment in mouse assessed as increase in spontaneous alteration at 3 mg/kg, po administered with compond and scopolamine at 60 mins and 30 mins respectively prior to test by T-maze test. Type of experiment: functional. Conditions: read-out: INH. Put shortly: as §1

Sequence of Neuronal acetylcholine receptor subunit alpha-7 (Rattus norvegicus) (Q05941 whole entry): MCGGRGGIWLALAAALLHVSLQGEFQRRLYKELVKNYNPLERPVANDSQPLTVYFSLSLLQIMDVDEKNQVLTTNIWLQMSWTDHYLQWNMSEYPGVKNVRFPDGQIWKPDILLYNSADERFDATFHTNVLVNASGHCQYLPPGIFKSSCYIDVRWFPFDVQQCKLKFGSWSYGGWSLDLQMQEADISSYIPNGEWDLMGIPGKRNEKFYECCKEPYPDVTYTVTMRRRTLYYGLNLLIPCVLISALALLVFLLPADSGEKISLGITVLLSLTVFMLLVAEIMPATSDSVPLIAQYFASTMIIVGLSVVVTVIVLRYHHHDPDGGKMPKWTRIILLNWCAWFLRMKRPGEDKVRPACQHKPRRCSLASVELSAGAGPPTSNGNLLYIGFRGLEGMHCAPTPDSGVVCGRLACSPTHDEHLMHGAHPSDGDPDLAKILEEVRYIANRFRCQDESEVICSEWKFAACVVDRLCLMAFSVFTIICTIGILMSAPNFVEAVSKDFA

As to `Cc1ccc(F)cc1NC[C@H]1[C@H](c2ccc(S(N)(=O)=O)cc2)C1(C)C`, in experiment [1], the Activity is 17400%.
Regarding `CC1(C)C(CNc2ccc(N3CCOCC3)cc2)C1c1ccc(S(N)(=O)=O)cc1` (racemic), in experiment [1], the Activity is under 100%.
The same measure, in the same setting: with `CC1(C)C(CNc2cccc(N3CCOCC3)c2)C1c1ccc(S(N)(=O)=O)cc1` (racemic) the figure was 460%.
As to `CC1(C)[C@H](CNc2ccc(F)cc2OC(F)F)[C@H]1c1ccc(S(N)(=O)=O)cc1`, the Activity in experiment [1] stood at 170%. In addition, in the experiment with Mus musculus [2], the percent reversal of scopolamine-induced memory impairment (increase in spontaneous alternation) at 1 mg/kg is 28%. Also, the percent increase in spontaneous alternation at 10 mg/kg in the experiment on Mus musculus [3] is 41%. Moreover, the percent reversal of scopolamine-induced memory impairment at 3 mg/kg in the experiment with Mus musculus [4] stood at 8%.
The like results for `CC1(C)[C@H](CNc2ccc(F)cc2C(F)(F)F)[C@H]1c1ccc(S(N)(=O)=O)cc1` were, in that order, 410%, -18%, -9% and 38%.
The like results for `Cc1cc(F)c(F)cc1NC[C@@H]1[C@@H](c2ccc(S(N)(=O)=O)cc2)C1(C)C` were, in that order, 420%, 8%, 15% and 31%.
Regarding `COc1ccc(Cl)cc1NCC1C(c2ccc(S(=O)(=O)NN)cc2)C1(C)C` (racemic), the Activity in experiment [1] came to 130%.
Take `Cc1cc(F)c(F)cc1NC[C@H]1[C@H](c2ccc(S(N)(=O)=O)cc2)C1(C)C`: in experiment [1], the Activity worked out at 8930%. Further, in the experiment with Mus musculus [2], the percent reversal of scopolamine-induced memory impairment (increase in spontaneous alternation) at 1 mg/kg is -13%. Moreover, the percent increase in spontaneous alternation at 10 mg/kg with Mus musculus [3] was -5%. In addition, in the experiment with Mus musculus [4], the percent reversal of scopolamine-induced memory impairment at 3 mg/kg was -15%.
As for `CC1(C)C(CNc2cc(F)ccc2OC(F)(F)F)C1c1ccc(S(N)(=O)=O)cc1` (racemic), in experiment [1], the Activity was 2440%.
Still for that read-out and setting: the value for `CC1(C)C(CNc2ccc(F)cc2OC(F)F)C1c1ccc(S(N)(=O)=O)cc1` (racemic) was 3360%; that for `CC1(C)C(CNC2CCCCC2)C1c1ccc(S(N)(=O)=O)cc1` (racemic) was under 100%; that for `COc1ccc(C(F)(F)F)cc1NCC1C(c2ccc(S(N)(=O)=O)cc2)C1(C)C` (racemic) was 8170%.
Consider `CC1(C)C(CNc2cncc(F)c2)C1c1ccc(S(N)(=O)=O)cc1` (racemic), for which the Activity in experiment [1] came to 3000%.
On the same count and under the same terms, with `Cc1cc(F)ccc1NC[C@@H]1[C@@H](c2ccc(S(N)(=O)=O)cc2)C1(C)C` the figure was 470%; with `COc1ccc(S(N)(=O)=O)cc1NCC1C(c2ccc(S(N)(=O)=O)cc2)C1(C)C` (racemic), under 100%.
The same measure, in the same setting: with `Cc1ccc(Cl)cc1NCC1C(c2ccc(S(N)(=O)=O)cc2)C1(C)C` (racemic) the figure was 12300%; with `Cc1cc(F)ccc1NCC1C(c2ccc(S(N)(=O)=O)cc2)C1(C)C` (racemic), 8660%.
Still for that read-out and setting: the value for `CC1(C)C(CNc2ccccc2)C1c1ccc(S(N)(=O)=O)cc1` (racemic) was 2570 to 9890%.
With `CCOc1ccc(Cl)cc1NC(=O)C1C(c2ccc(S(N)(=O)=O)cc2)C1(CC)CC` (stereo not drawn), in experiment [1], the outcome was Active.
Same read-out and setting: the value for `COc1ncccc1NCC1C(c2ccc(S(N)(=O)=O)cc2)C1(C)C` (racemic) was 2420%; that for `Cc1cc(F)c(Cl)cc1NCC1C(c2ccc(S(N)(=O)=O)cc2)C1(C)C` (racemic) was 9230%.
The same measure, in the same setting: the value for `Cc1cc(F)ccc1NC[C@H]1[C@H](c2ccc(S(N)(=O)=O)cc2)C1(C)C` was 17600%; that for `COc1ccc(Cl)cc1NCC1C(c2ccc(S(=O)(=O)NO)cc2)C1(C)C` (racemic) was 720%; that for `CCOc1ccc(Cl)cc1NC(=O)C1C(c2ccc(S(N)(=O)=O)cc2)C1(C1CCCCC1)C1CCCCC1` (stereo not drawn) was “Active”.
On the same count and under the same terms, with `Cc1ncccc1NCC1C(c2ccc(S(N)(=O)=O)cc2)C1(C)C` (racemic) the figure was 130%; with `CC(C)(C)c1cc(NCC2C(c3ccc(S(N)(=O)=O)cc3)C2(C)C)no1` (racemic), under 100%.
